# According to ChEMBL document CHEMBL1641437, “New furin inhibitors based on weakly basic amidinohydrazones” (Bioorg Med Chem Lett, 2011):
# pKi: −log10 of the molar value.
# Columns and labels:
# Furin = Furin (Homo sapiens, UniProt P09958); experiment: Inhibition of human recombinant furin by fluorescence plate reader analysis
# Procedure, shortened: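 Recombinant human furin, 0.95 nM, with fluorogenic pyroGlu-Arg-Thr-Lys-Arg-AMC at 5, 20 and 50 substrate concentrations, in 100 mM HEPES pH 7.0 with 0.2% Triton X-100, 2 mM CaCl2, 0.02% sodium azide, 1 mg/mL BSA; room temperature. AMC release read by fluorescence (ex 380, em 460 nm); Ki obtained by Dixon plot.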
# Prothrombin = Prothrombin (Homo sapiens, UniProt P00734); experiment: Inhibition of thrombin
# [1] = biological target: T1, Subtilisin Carlsberg (Bacillus licheniformis) (UniProt P00780); experiment: Inhibition of Bacillus licheniformis subtilisin at 100 uM relative to control
# T1 sequence (whole entry): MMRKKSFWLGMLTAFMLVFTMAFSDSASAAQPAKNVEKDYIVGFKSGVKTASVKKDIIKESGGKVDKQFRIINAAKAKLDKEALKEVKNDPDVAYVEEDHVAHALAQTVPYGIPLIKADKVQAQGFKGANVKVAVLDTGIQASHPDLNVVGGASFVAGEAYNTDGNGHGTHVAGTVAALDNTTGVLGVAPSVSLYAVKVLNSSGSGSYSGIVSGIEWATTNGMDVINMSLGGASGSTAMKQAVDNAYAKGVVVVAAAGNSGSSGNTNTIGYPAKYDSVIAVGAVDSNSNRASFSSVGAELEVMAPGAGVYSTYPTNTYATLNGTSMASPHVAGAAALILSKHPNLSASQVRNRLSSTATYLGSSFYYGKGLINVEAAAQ
# [2] = Inhibition of trypsin
# Coagulation factor X = Coagulation factor X (Homo sapiens, UniProt P00742); experiment: Inhibition of factor 10a
# Plasminogen = Plasminogen (Homo sapiens, UniProt P00747); experiment: Inhibition of plasmin
# Chain of Plasminogen (P00747 97-580 limits assumed): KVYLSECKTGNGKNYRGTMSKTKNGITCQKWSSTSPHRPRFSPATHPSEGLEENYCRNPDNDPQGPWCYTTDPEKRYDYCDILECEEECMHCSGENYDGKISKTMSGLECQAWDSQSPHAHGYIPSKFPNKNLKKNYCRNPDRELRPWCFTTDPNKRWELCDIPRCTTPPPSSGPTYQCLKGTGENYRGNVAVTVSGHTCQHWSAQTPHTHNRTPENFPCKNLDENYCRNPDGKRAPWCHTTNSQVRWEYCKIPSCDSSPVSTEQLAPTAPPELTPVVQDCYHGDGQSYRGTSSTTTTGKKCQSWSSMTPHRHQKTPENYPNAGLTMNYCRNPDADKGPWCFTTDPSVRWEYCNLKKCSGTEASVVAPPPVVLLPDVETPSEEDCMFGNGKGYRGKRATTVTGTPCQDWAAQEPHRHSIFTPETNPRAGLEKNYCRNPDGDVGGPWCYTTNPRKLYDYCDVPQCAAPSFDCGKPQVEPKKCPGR
# Chain of Plasminogen (P00747 581-810 limits assumed): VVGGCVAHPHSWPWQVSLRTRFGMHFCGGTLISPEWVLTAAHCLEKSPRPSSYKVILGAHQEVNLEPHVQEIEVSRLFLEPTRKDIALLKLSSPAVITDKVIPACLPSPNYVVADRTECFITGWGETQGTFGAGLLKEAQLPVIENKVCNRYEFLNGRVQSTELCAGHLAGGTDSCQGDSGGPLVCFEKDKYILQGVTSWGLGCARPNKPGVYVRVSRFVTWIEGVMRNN
# Chain of Furin (P09958 whole entry): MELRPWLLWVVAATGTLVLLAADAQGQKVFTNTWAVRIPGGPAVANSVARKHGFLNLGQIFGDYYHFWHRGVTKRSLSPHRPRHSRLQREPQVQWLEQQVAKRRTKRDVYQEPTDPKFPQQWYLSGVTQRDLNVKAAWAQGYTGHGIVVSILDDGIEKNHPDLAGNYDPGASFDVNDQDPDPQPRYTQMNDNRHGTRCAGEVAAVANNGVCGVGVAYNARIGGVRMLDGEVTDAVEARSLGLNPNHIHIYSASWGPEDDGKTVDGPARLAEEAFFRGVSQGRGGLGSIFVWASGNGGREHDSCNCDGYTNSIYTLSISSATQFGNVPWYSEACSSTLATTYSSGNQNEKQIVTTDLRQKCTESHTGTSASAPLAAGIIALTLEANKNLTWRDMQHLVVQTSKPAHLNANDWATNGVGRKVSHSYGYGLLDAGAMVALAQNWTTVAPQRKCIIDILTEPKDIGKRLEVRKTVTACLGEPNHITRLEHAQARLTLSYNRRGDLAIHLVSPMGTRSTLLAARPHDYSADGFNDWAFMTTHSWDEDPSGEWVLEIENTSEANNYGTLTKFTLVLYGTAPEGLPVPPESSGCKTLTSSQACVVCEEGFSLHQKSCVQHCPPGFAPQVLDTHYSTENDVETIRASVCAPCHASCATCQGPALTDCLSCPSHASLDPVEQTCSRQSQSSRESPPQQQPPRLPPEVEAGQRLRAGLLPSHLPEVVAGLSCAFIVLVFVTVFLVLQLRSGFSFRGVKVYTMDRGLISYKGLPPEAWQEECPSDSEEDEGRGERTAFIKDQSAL
# Chain of Coagulation factor X (P00742 41-179 limits assumed): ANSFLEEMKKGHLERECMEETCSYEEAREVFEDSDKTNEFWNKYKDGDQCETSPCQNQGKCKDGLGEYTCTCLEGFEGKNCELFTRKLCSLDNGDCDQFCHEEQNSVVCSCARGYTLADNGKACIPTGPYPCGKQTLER
# Chain of Coagulation factor X (P00742 235-488 limits assumed): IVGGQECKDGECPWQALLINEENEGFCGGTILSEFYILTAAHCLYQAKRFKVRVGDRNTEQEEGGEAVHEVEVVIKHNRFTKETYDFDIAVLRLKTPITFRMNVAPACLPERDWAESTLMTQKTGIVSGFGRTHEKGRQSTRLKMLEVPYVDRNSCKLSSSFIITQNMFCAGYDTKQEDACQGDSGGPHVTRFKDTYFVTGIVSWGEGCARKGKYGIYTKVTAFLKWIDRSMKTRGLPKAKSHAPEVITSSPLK
pKi (Furin),pKi (Prothrombin),inhibition [1],pKi [2],pKi (Coagulation factor X),pKi (Plasminogen),Structure (SMILES)
4.55,–,–,–,–,–,N=C(N)NNC(=O)c1cccc(C(=O)NNC(=N)N)c1
6.24,6.07,–,–,–,–,C/C(=N/NC(=N)N)c1cc(OCC(=O)Nc2cc(/C(C)=N\NC(=N)N)cc(/C(C)=N/NC(=N)N)c2)cc(/C(C)=N\NC(=N)N)c1
4.76,–,–,–,–,–,N=C(N)N/N=C1\C/C(=N\NC(=N)N)c2ccccc21
5.74,–,–,–,–,–,C/C(=N\NC(=N)N)c1cc(N)cc(/C(C)=N/NC(=N)N)c1
4.94,–,4.4%,–,–,–,N=C(N)N/N=C/c1cccc(/C=N/NC(=N)N)c1
5.95,–,7.7%,–,–,–,C/C(=N/NC(=N)N)c1cc(NC(=O)CC(=O)Nc2cc(/C(C)=N/NC(=N)N)cc(/C(C)=N/NC(=N)N)c2)cc(/C(C)=N/NC(=N)N)c1
6.34,3.10,7.9%,5.55,4.80,3.00,C/C(=N\NC(=N)N)c1cc(NC(=O)CCCNC(=N)N)cc(/C(C)=N/NC(=N)N)c1
5.87,–,–,–,–,–,C/C(=N/NC(=N)N)c1cc(OCC(=O)Nc2ccccc2)cc(/C(C)=N\NC(=N)N)c1
5.85,3.00,–,3.96,3.00,3.00,C/C(=N\NC(=N)N)c1cc(NC(=O)CCCCCNC(=N)N)cc(/C(C)=N/NC(=N)N)c1
5.98,3.00,–,4.64,3.00,3.00,C/C(=N\NC(=N)N)c1cc(NC(=O)CCCCNC(=N)N)cc(/C(C)=N/NC(=N)N)c1
5.71,–,–,–,–,–,C/C(=N/NC(=N)N)c1cc(NC(=O)COc2ccc(/C(C)=N/NC(=N)N)cc2)cc(/C(C)=N/NC(=N)N)c1
5.74,3.10,7.9%,–,–,–,C/C(=N\NC(=N)N)c1ccc(/C(C)=N/NC(=N)N)cc1
5.84,–,–,–,–,–,C/C(=N/NC(=N)N)c1cccc(OCC(=O)Nc2cc(/C(C)=N\NC(=N)N)cc(/C(C)=N/NC(=N)N)c2)c1
3.76,3.00,–,–,–,–,NC(N)=NNC(=O)c1ccc(C(=O)NN=C(N)N)cc1
4.36,–,–,–,–,–,C/C(=N\NC(=N)N)c1ccc(Oc2ccc(/C(C)=N/NC(=N)N)cc2)cc1
5.95,3.00,–,4.17,3.00,3.00,C/C(=N\NC(=N)N)c1cc(NC(=O)[C@H](N)CCCNC(=N)N)cc(/C(C)=N/NC(=N)N)c1
5.32,–,0%,–,–,–,C/C(=N\NC(=N)N)c1cccc(/C(C)=N/NC(=N)N)c1
5.81,4.49,–,4.23,4.10,3.40,C/C(=N\NC(=N)N)c1cc(NS(=O)(=O)c2ccccc2)cc(/C(C)=N/NC(=N)N)c1
< 3.30,–,–,–,–,–,N=C(N)N/N=C/c1ccccc1
5.92,3.00,–,4.92,3.00,3.96,C/C(=N\NC(=N)N)c1cc(NC(=O)CCCN)cc(/C(C)=N/NC(=N)N)c1
5.25,–,–,–,–,–,C/C(=N/NC(=N)N)c1cc(NC(=O)COc2ccccc2)cc(/C(C)=N/NC(=N)N)c1

Structure (SMILES),pKi (Furin),pKi (Prothrombin),inhibition [1],pKi [2],pKi (Coagulation factor X),pKi (Plasminogen)
N=C(N)NNC(=O)c1ccccc1,3.42,–,–,–,–,–
N=C(N)N/N=C/c1ccc(/C=N/NC(=N)N)cc1,5.83,4.17,0%,–,–,–
C/C(=N\NC(=N)N)c1ccccc1,3.56,–,–,–,–,–
